Assay results: ChEMBL document CHEMBL1129630, “Synthesis and structure-activity relationships of retinoid X receptor selective diaryl sulfide analogs of retinoic acid” (J Med Chem, 1996); call rule not given here
Values belong to the molecule of their own block, whether it stands above or below them.

Experiments:
[1] = molecular target: T1, Retinoic acid receptor RXR-alpha (Homo sapiens, UniProt P19793); assay: Transcriptional activation of Retinoid X receptor RXR alpha; parameters: species or system Cercopithecidae
T1 sequence (P19793 whole entry): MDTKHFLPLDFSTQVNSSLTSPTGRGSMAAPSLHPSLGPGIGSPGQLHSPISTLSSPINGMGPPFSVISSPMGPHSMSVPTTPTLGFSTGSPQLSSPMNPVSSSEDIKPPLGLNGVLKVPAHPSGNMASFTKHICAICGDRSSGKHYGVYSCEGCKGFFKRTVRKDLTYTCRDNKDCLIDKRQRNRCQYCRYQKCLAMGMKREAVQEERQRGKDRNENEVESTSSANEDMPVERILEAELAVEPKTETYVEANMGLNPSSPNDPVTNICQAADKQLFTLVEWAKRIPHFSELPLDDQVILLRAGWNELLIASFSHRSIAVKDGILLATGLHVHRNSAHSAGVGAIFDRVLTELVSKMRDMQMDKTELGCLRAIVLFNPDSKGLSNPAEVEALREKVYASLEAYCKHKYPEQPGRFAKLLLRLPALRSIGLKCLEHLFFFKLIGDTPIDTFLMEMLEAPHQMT
Outline: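 Transient cotransfection of CV-1 cells with the receptor gene construct plus a reporter gene, read as induced transcription. Activity normalized to all-trans RA. EC50 taken as the concentration giving 50% of the maximal observed response. Single experiment, triplicate determinations.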

[2] = molecular target: T1, Retinoic acid receptor RXR-alpha; assay: Transcriptional activation of Retinoid X receptor RXR alpha;NA=not active; parameters: species or system Cercopithecidae
Outline: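 CV-1 cells transiently cotransfected with the receptor construct and a reporter gene, with induced transcription measured. Activity is normalized to all-trans RA. EC50 is the concentration giving 50% of maximal observed response, from a single experiment in triplicate.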

[3] = molecular target: T2, Retinoic acid receptor gamma (Mus musculus, UniProt P18911); assay: Dissociation constant for binding to Retinoic acid receptor gamma;NA=not active
T2 sequence (P18911 whole entry): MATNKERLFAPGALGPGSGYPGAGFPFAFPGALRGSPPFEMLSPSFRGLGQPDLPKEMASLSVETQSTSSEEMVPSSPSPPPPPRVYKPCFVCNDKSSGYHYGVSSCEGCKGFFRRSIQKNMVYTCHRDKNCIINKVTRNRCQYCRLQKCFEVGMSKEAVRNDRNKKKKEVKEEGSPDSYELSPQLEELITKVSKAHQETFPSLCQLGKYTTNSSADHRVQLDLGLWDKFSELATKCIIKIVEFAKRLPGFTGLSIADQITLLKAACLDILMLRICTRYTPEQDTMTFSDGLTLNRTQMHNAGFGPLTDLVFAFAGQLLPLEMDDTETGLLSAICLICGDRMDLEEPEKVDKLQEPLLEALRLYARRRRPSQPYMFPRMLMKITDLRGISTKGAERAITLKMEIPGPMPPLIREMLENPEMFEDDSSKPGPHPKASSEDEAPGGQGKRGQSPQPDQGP
Outline: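 Competitive binding assays against each receptor subtype, with Kd values taken from competition.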

EC50 [1]: 770 nM
SMILES: CC1(C)CCC(C)(C)c2cc(Sc3ccc(C(=O)O)cc3)ccc21

EC50 [2]: Not Active
SMILES: Cc1cc2c(cc1[S+]([O-])c1ccc(C(=O)O)cc1)C(C)(C)CCC2(C)C (stereo not drawn)

Kd [3]: Not Active
SMILES: Cc1cc2c(cc1Sc1ccc(C(=O)O)cn1)C(C)(C)CCC2(C)C
